Results reported in ChEMBL document CHEMBL1138290 (J Med Chem, 2007).
pEC50, pIC50: −log10 of the molar value. Values belong to the compound of their own block, whether it stands above or below them.

Assays:
[1] = Cytotoxicity against human KB/HeLa cells after 48 hrs by XTT assay; assay type: functional, cell-based
In short: (§1)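 XTT proliferation assay with 48 h incubation with test compound. Each experiment run at least in duplicate (n = 2). IC50 calculated by nonlinear regression of dose-response curves.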

RKO = assay: Cytotoxicity against human RKO cells with ectopic-inducible expression of p27kip1 after 48 hrs by XTT assay; assay type: functional, cell-based; in short: as §1
[2] = Antiproliferative activity against rat L12 cells after 48 hrs by XTT assay; assay type: functional, cell-based
[3] = Antiproliferative activity against rat multidrug-resistant L12 cells after 48 hrs by XTT assay; assay type: functional, cell-based; settings: L1.2, 48 h; in short: as §1
P388 [4] = assay: Antiproliferative activity against mouse P388 cells after 48 hrs by XTT assay; assay type: functional, cell-based; settings: P388, 48 h; in short: as §1
P388 [5] = assay: Antiproliferative activity against mouse adriamycin-resistant P388 cells after 48 hrs by XTT assay; assay type: functional, cell-based; settings: P388, 48 h; in short: as §1
[6] = Cell cycle arrest in KB/HeLa cells assessed as accumulation at G2/M phase after 24 hrs by flow cytometric analysis; assay type: functional, cell-based; settings: Homo sapiens
In short: (§2)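 Subconfluent KB/HeLa cells exposed to a range of compound concentrations for 24 h. Cell cycle phase distribution determined by flow cytometry. Experiments run at least in duplicate (n = 2).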

[7] = Cell cycle arrest in KB/HeLa cells assessed as accumulation at S phase at 3.16 nM after 24 hrs by flow cytometric analysis; assay type: functional, cell-based; settings: Homo sapiens; in short: as §2
[8] = Cell cycle arrest in KB/HeLa cells assessed as accumulation at S phase at 1 nM after 24 hrs by flow cytometric analysis; assay type: functional, cell-based; settings: Homo sapiens; in short: as §2
[9] = Cell cycle arrest in KB/HeLa cells assessed as accumulation at S phase at 10 nM after 24 hrs by flow cytometric analysis; assay type: functional, cell-based; settings: Homo sapiens; in short: as §2
[10] = Cell cycle arrest in KB/HeLa cells assessed as accumulation at S phase at 31.6 nM after 24 hrs by flow cytometric analysis; assay type: functional, cell-based; settings: Homo sapiens; in short: as §2
[11] = Cell cycle arrest in KB/HeLa cells assessed as accumulation at S phase at 100 nM after 24 hrs by flow cytometric analysis; assay type: functional, cell-based; settings: Homo sapiens; in short: as §2
[12] = Cell cycle arrest in KB/HeLa cells assessed as accumulation at S phase at 316 nM after 24 hrs by flow cytometric analysis; assay type: functional, cell-based; settings: Homo sapiens; in short: as §2
[13] = Cell cycle arrest in KB/HeLa cells assessed as accumulation at G2M phase at 1 nM after 24 hrs by flow cytometric analysis; assay type: functional, cell-based; settings: Homo sapiens; in short: as §2
[14] = Cell cycle arrest in KB/HeLa cells assessed as accumulation at G2M phase at 3.16 nM after 24 hrs by flow cytometric analysis; assay type: functional, cell-based; settings: Homo sapiens
[15] = Cell cycle arrest in KB/HeLa cells assessed as accumulation at G2M phase at 10 nM after 24 hrs by flow cytometric analysis; assay type: functional, cell-based; settings: Homo sapiens; in short: as §2
[16] = Cell cycle arrest in KB/HeLa cells assessed as accumulation at G2M phase at 31.6 nM after 24 hrs by flow cytometric analysis; assay type: functional, cell-based; settings: Homo sapiens; in short: as §2
[17] = Cell cycle arrest in KB/HeLa cells assessed as accumulation at G2M phase at 100 nM after 24 hrs by flow cytometric analysis; assay type: functional, cell-based; settings: Homo sapiens; in short: as §2
[18] = Cell cycle arrest in KB/HeLa cells assessed as accumulation at G2M phase at 316 nM after 24 hrs by flow cytometric analysis; assay type: functional, cell-based; settings: Homo sapiens; in short: as §2
[19] = Cell cycle arrest in KB/HeLa cells assessed as accumulation at G1 phase at 1 nM after 24 hrs by flow cytometric analysis; assay type: functional, cell-based; settings: Homo sapiens; in short: as §2
[20] = Cell cycle arrest in KB/HeLa cells assessed as accumulation at G1 phase at 3.16 nM after 24 hrs by flow cytometric analysis; assay type: functional, cell-based; settings: Homo sapiens; in short: as §2
[21] = Cell cycle arrest in KB/HeLa cells assessed as accumulation at G1 phase at 10 nM after 24 hrs by flow cytometric analysis; assay type: functional, cell-based; settings: Homo sapiens; in short: as §2
[22] = Cell cycle arrest in KB/HeLa cells assessed as accumulation at G1 phase at 31.6 nM after 24 hrs by flow cytometric analysis; assay type: functional, cell-based; settings: Homo sapiens; in short: as §2
[23] = Cell cycle arrest in KB/HeLa cells assessed as accumulation at G1 phase at 100 nM after 24 hrs by flow cytometric analysis; assay type: functional, cell-based; settings: Homo sapiens; in short: as §2
[24] = Cell cycle arrest in KB/HeLa cells assessed as accumulation at G1 phase at 316 nM after 24 hrs by flow cytometric analysis; assay type: functional, cell-based; settings: Homo sapiens; in short: as §2
K562 = assay: Antiproliferative activity against human K562 cells after 48 hrs; assay type: functional, cell-based; settings: K562, 48 h
In short: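 Growth of K562 cells measured by counting cells with a hemocytometer after 48 h (2 days) of drug treatment. IC50 is the mean of at least three independent determinations.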

Tubulin = Tubulin (Sus scrofa, UniProt P02554+P02550); assay: Inhibition of porcine brain tubulin polymerization
L1210 = assay: Antiproliferative activity against mouse vincristine-resistant L1210 cells after 48 hrs by XTT assay; assay type: functional, cell-based; settings: L1210, 48 h; in short: as §1

Compound: COC(=O)Nc1nc2cc(C(=O)c3cccs3)ccc2[nH]1 [NOCODAZOLE]
pIC50 [1]: 6.85
pIC50 (RKO): < 4.85
pIC50 [2]: 6.52
pIC50 [3]: 7.30
pIC50 (P388 [4]): 7.15
pIC50 (P388 [5]): 7.30
pEC50 [6]: 7.04
Activity [7]: 24.8%
Activity [8]: 23.6%
Activity [9]: 25.7%
Activity [10]: 25.7%
Activity [11]: 26.1%
Activity [12]: 6%
Activity [13]: 11.1%
Activity [14]: 10.6%
Activity [15]: 10%
Activity [16]: 9.9%
Activity [17]: 51.4%
Activity [18]: 93.2%
Activity [19]: 65.2%
Activity [20]: 64.6%
Activity [21]: 64.2%
Activity [22]: 64.4%
Activity [23]: 22.3%
Activity [24]: 0.9%

pIC50 (K562): 6.77
IC50 (Tubulin): 1270 nM
Compound: COc1ccc(S(=O)(=O)Oc2c3ccccc3cc3sccc23)cc1OC

pIC50 (K562): 6.08
IC50 (Tubulin): > 10000 nM
Compound: COc1ccc(S(=O)(=O)Oc2c3c(nc4ccccc24)CCCC3)cc1

pIC50 (K562): 5.64
IC50 (Tubulin): > 14000 nM
Compound: O=[N+]([O-])c1ccc(S(=O)(=O)Oc2c3ccccc3cc3sccc23)cc1

pIC50 (K562): 6.46
Compound: COc1ccc(S(=O)(=O)Oc2c3ccccc3c(Cl)c3ccccc23)cc1

pIC50 (K562): 6.10
IC50 (Tubulin): > 14000 nM
Compound: O=S(=O)(Oc1c2ccccc2cc2sccc12)c1ccccc1

pIC50 (K562): 7.30
IC50 (Tubulin): 290 nM
Compound: CNc1ccc(S(=O)(=O)Oc2c3ccccc3cc3sccc23)cc1

pIC50 (K562): 5.00
IC50 (Tubulin): > 10000 nM
Compound: COc1ccc(S(=O)(=O)Oc2c3c(Cl)cccc3cc3cccc(Cl)c23)cc1

pIC50 (L1210): < 5.30
Compound: CC[C@]1(O)C[C@@H]2CN(CCc3c([nH]c4ccccc34)[C@@](C(=O)OC)(c3cc4c(cc3OC)N(C)[C@H]3[C@@](O)(C(N)=O)[C@H](O)[C@]5(CC)C=CCN6CC[C@]43[C@@H]65)C2)C1 [VINDESINE]
pIC50 [2]: 9.00
pIC50 [3]: 6.59

pIC50 (K562): 6.89
IC50 (Tubulin): 710 nM
Compound: Nc1ccc(S(=O)(=O)Oc2c3ccccc3cc3sccc23)cc1

pIC50 (K562): 7.10
IC50 (Tubulin): 940 nM
Compound: CN(C)c1ccc(S(=O)(=O)Oc2c3ccccc3cc3sccc23)cc1

pEC50 [6]: 6.70
Compound: COc1ccc(C=C2c3ccccc3C(=O)c3ccccc32)cc1O
